Converted amounts (≈) assume the structure as drawn.
Experiments:
Assay type in all cases: functional
Enterobacter cloacae [1] = assay: Minimum inhibitory concentration against Enterobacter cloacae (265A beta-lactamase containing)
Summary of the method: (§1)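 Agar dilution: compounds diluted in 0.1 M phosphate buffer pH 7.0 and incorporated into Mueller-Hinton agar with 1% Bacto-Supplement C at 50 °C. Fresh overnight cultures diluted to about 1×10^4 cells/µL; 1 µL spotted on plates. Incubated overnight at 35 °C in ambient air. MIC taken as the lowest concentration preventing visible growth.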

Enterobacter cloacae [2] = assay: Minimum inhibitory concentration against Enterobacter cloacae (EB5); summary of the method: as §1
Escherichia coli [3] = assay: Minimum inhibitory concentration against Escherichia coli (EC14); summary of the method: as §1
Escherichia coli [4] = assay: Minimum inhibitory concentration against Escherichia coli (TEM beta-lactamase containing); summary of the method: as §1
Haemophilus influenzae = assay: Minimum inhibitory concentration against Haemophilus influenzae (C.L.); summary of the method: as §1
Klebsiella [5] = assay: Minimum inhibitory concentration against Klebsiella (KAE beta-lactamase containing); summary of the method: as §1
Klebsiella [6] = assay: Minimum inhibitory concentration against Klebsiella (X26); summary of the method: as §1
Morganella morganii = assay: Minimum inhibitory concentration against Proteus morganii (PR 15); summary of the method: as §1
Pseudomonas aeruginosa = assay: Minimum inhibitory concentration against Pseudomonas aeruginosa (X528); summary of the method: as §1
Providencia rettgeri = assay: Minimum inhibitory concentration against Proteus rettgeri (C24); summary of the method: as §1
Salmonella = assay: Minimum inhibitory concentration against Salmonella (X514); summary of the method: as §1
[7] = test system: Staphylococcus epidermidis; assay: Minimum inhibitory concentration against Staphylococcus epidermidis (222); summary of the method: as §1
Streptococcus pyogenes = assay: Minimum inhibitory concentration against Streptococcus pyogenes (C203); summary of the method: as §1
Streptococcus pneumoniae = assay: Minimum inhibitory concentration against Streptococcus pneumoniae (PARK); summary of the method: as §1
Staphylococcus aureus = assay: Minimum inhibitory concentration against Staphylococcus aureus (X1.1); summary of the method: as §1
[8] = Enterobacter cloacae, read-out: MIC
[9] = Escherichia coli, read-out: MIC
[10] = Haemophilus influenzae, read-out: MIC
[11] = Morganella morganii, read-out: MIC
[12] = Pseudomonas aeruginosa, read-out: MIC
[13] = Providencia rettgeri, read-out: MIC
[14] = Staphylococcus epidermidis, read-out: MIC
[15] = Streptococcus pyogenes, read-out: MIC
[16] = Streptococcus pneumoniae, read-out: MIC
[17] = Staphylococcus aureus, read-out: MIC

MIC (Enterobacter cloacae [1]; [8]) [µg/mL]	MIC (Enterobacter cloacae [2]; [8]) [µg/mL]	MIC (Escherichia coli [3]; [9]) [µg/mL]	MIC (Escherichia coli [4]; [9]) [µg/mL]	MIC (Haemophilus influenzae; [10]) [µg/mL]	MIC (Klebsiella [5]; Klebsiella, read-out: MIC) [µg/mL]	MIC (Klebsiella [6]; Klebsiella, read-out: MIC) [µg/mL]	MIC (Morganella morganii; [11]) [µg/mL]	MIC (Pseudomonas aeruginosa; [12]) [µg/mL]	MIC (Providencia rettgeri; [13]) [µg/mL]	MIC (Salmonella; Salmonella, read-out: MIC) [µg/mL]	MIC [7, 14] [µg/mL]	MIC (Streptococcus pyogenes; [15]) [µg/mL]	MIC (Streptococcus pneumoniae; [16]) [µg/mL]	MIC (Staphylococcus aureus; [17]) [µg/mL]	SMILES	further results
> 128	8 (≈ 15.6 µM)	2 (≈ 3.91 µM)	128 (≈ 250 µM)	1 (≈ 1.95 µM)	> 128	2 (≈ 3.91 µM)	64 (≈ 125 µM)	> 128	64 (≈ 125 µM)	0.5 (≈ 0.977 µM)	16 (≈ 31.3 µM)	0.015 (≈ 0.0293 µM)	0.03 (≈ 0.0586 µM)	4 (≈ 7.82 µM)	CO/N=C(/C(=O)N[C@@H]1C(=O)N2C(C(=O)O)=C(S(=O)(=O)c3cccs3)CC[C@H]12)c1csc(N)n1	–
> 128	16 (≈ 31.6 µM)	1 (≈ 1.97 µM)	4 (≈ 7.9 µM)	1 (≈ 1.97 µM)	> 128	2 (≈ 3.95 µM)	> 128	> 128	> 128	2 (≈ 3.95 µM)	32 (≈ 63.2 µM)	0.06 (≈ 0.118 µM)	0.125 (≈ 0.247 µM)	16 (≈ 31.6 µM)	CO/N=C(/C(=O)N[C@@H]1C(=O)N2C(C(=O)O)=C(S(=O)(=O)c3cccnc3)CC[C@H]12)c1csc(N)n1	–
> 128	2 (≈ 4.51 µM)	0.25 (≈ 0.564 µM)	1 (≈ 2.25 µM)	0.25 (≈ 0.564 µM)	64 (≈ 144 µM)	0.06 (≈ 0.135 µM)	1 (≈ 2.25 µM)	> 128	0.5 (≈ 1.13 µM)	0.125 (≈ 0.282 µM)	32 (≈ 72.2 µM)	0.06 (≈ 0.135 µM)	0.06 (≈ 0.135 µM)	16 (≈ 36.1 µM)	CO/N=C(/C(=O)N[C@@H]1C(=O)N2C(C(=O)O)=C(S(C)(=O)=O)CC[C@H]12)c1csc(N)n1	–
–	–	–	–	–	–	–	–	–	–	–	–	–	–	–	CS(=O)(=O)C1=C(C(=O)O)N2C(=O)[C@@H](NC(=O)COc3ccccc3)[C@H]2SC1 (stereo in doubt; 7 (1-S))	MIC (Enterobacter cloacae [1]): 128 µg/mL (≈ 310 µM); MIC (Enterobacter cloacae [2]): 128 µg/mL (≈ 310 µM); MIC (Escherichia coli [3]): 64 µg/mL (≈ 155 µM); MIC (Escherichia coli [4]): 128 µg/mL (≈ 310 µM); MIC (Haemophilus influenzae): 1 µg/mL (≈ 2.42 µM); MIC (Klebsiella [5]): 128 µg/mL (≈ 310 µM); MIC (Klebsiella [6]): 8 µg/mL (≈ 19.4 µM); MIC (Morganella morganii): 128 µg/mL (≈ 310 µM); MIC (Pseudomonas aeruginosa): 128 µg/mL (≈ 310 µM); MIC (Providencia rettgeri): 128 µg/mL (≈ 310 µM); MIC (Salmonella): 64 µg/mL (≈ 155 µM); MIC [7]: 0.25 µg/mL (≈ 0.606 µM); MIC (Streptococcus pyogenes): 0.125 µg/mL (≈ 0.303 µM); MIC (Streptococcus pneumoniae): 0.25 µg/mL (≈ 0.606 µM); MIC (Staphylococcus aureus): 0.25 µg/mL (≈ 0.606 µM)
> 128	> 128	4 (≈ 10.1 µM)	> 128	–	> 128	8 (≈ 20.3 µM)	> 128	> 128	> 128	–	0.5 (≈ 1.27 µM)	–	–	0.25 (≈ 0.634 µM)	CS(=O)(=O)C1=C(C(=O)O)N2C(=O)[C@@H](NC(=O)COc3ccccc3)[C@H]2CC1 (stereo in doubt; 7)	MIC (Haemophilus influenzae): 16 µg/mL (≈ 40.6 µM); MIC (Salmonella): 8 µg/mL (≈ 20.3 µM); MIC (Streptococcus pyogenes): 0.015 µg/mL (≈ 0.038 µM); MIC (Streptococcus pneumoniae): 0.06 µg/mL (≈ 0.152 µM)

SMILES	MIC (Enterobacter cloacae [1]; [8]) [µg/mL]	MIC (Enterobacter cloacae [2]; [8]) [µg/mL]	MIC (Escherichia coli [3]; [9]) [µg/mL]	MIC (Escherichia coli [4]; [9]) [µg/mL]	MIC (Haemophilus influenzae; [10]) [µg/mL]	MIC (Klebsiella [5]; Klebsiella, read-out: MIC) [µg/mL]	MIC (Klebsiella [6]; Klebsiella, read-out: MIC) [µg/mL]	MIC (Morganella morganii; [11]) [µg/mL]	MIC (Pseudomonas aeruginosa; [12]) [µg/mL]	MIC (Providencia rettgeri; [13]) [µg/mL]	MIC (Salmonella; Salmonella, read-out: MIC) [µg/mL]	MIC [7, 14] [µg/mL]	MIC (Streptococcus pyogenes; [15]) [µg/mL]	MIC (Streptococcus pneumoniae; [16]) [µg/mL]	MIC (Staphylococcus aureus; [17]) [µg/mL]	further results
N[C@@H](C(=O)N[C@@H]1C(=O)N2C(C(=O)O)=C(Cl)CS[C@H]12)c1ccccc1 [CEFACLOR ANHYDROUS]	> 128	16 (≈ 43.5 µM)	0.5 (≈ 1.36 µM)	1 (≈ 2.72 µM)	2 (≈ 5.44 µM)	> 128	0.25 (≈ 0.68 µM)	> 128	> 128	64 (≈ 174 µM)	2 (≈ 5.44 µM)	4 (≈ 10.9 µM)	0.25 (≈ 0.68 µM)	1 (≈ 2.72 µM)	2 (≈ 5.44 µM)	–
CO/N=C(\C(=O)N[C@@H]1C(=O)N2C(C(=O)O)=C(COC(C)=O)CS[C@H]12)c1csc(N)n1 [CEFOTAXIME]	32 (≈ 70.3 µM)	0.125 (≈ 0.274 µM)	0.03 (≈ 0.0659 µM)	0.03 (≈ 0.0659 µM)	0.015 (≈ 0.0329 µM)	2 (≈ 4.39 µM)	0.008 (≈ 0.0176 µM)	0.25 (≈ 0.549 µM)	32 (≈ 70.3 µM)	0.125 (≈ 0.274 µM)	0.03 (≈ 0.0659 µM)	2 (≈ 4.39 µM)	0.015 (≈ 0.0329 µM)	0.015 (≈ 0.0329 µM)	2 (≈ 4.39 µM)	–

Reference: ChEMBL document CHEMBL1124364, “3-Sulfonyl-1-carba-1-dethiacephems” (1989)
